Experiments:
[1] = Antiproliferative activity against human Panel NCI-58 (58 Carcinoma cell lines) assessed as reduction in mean cell growth at 10 uM; type: functional; design: scale not given: the % may be the effect or the level left
Procedure, shortened: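 NCI 58-cell-line screen covering leukemia, NSCLC, colon, CNS, melanoma, ovarian, renal, prostate and breast lines. Compounds given once at […] (micromolar per the line). Percent inhibition taken as 100 minus growth percent. Panel line reports the mean over all 58 lines.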

Homo sapiens = species: Homo sapiens; assay: Inhibition of ABL […] mutant (unknown origin) at 10 uM using […] as substrate incubated for 40 mins in presence of [gamma33P]ATP by scintillation counting based hotspot kinase assay relative to control
[2] = target: Tyrosine-protein kinase ABL1 (Homo sapiens) (UniProt P00519); assay: Inhibition of ABL (unknown origin) at 10 uM using […] as substrate incubated for 40 mins in presence of [gamma33P]ATP by scintillation counting based hotspot kinase assay relative to control
Tyrosine-protein kinase ABL1 (Homo sapiens), sequence (P00519 whole entry): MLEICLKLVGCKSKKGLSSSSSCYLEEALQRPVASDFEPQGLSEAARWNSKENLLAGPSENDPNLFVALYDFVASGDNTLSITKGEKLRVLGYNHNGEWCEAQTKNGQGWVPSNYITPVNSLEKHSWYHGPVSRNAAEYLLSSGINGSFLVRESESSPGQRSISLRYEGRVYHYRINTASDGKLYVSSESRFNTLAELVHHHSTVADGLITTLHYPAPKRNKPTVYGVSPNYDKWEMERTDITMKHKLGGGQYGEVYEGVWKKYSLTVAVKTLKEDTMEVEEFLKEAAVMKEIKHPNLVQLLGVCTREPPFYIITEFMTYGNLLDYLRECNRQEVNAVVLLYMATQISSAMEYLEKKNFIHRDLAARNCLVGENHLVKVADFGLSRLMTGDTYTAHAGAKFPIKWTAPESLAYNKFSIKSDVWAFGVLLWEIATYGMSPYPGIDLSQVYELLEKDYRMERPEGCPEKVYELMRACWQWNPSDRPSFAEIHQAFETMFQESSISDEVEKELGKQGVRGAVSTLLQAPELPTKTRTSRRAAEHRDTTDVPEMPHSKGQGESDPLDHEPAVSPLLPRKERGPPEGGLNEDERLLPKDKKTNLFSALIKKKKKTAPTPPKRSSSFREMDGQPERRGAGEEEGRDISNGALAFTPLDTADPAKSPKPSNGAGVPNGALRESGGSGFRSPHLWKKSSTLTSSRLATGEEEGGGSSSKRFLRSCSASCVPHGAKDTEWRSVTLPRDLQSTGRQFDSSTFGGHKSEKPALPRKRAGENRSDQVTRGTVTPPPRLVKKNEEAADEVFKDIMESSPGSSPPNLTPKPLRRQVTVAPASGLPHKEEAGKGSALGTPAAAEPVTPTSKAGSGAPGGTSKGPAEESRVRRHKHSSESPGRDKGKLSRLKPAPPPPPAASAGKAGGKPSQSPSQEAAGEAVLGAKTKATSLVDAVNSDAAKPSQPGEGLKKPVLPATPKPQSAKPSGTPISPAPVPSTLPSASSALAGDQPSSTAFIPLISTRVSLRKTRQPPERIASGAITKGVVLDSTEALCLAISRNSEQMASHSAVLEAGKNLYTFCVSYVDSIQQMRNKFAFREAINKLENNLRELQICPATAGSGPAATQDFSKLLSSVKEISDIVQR

[3] = target: RAF proto-oncogene serine/threonine-protein kinase (Homo sapiens, UniProt P04049); assay: Inhibition of RAF1 (unknown origin) at 10 uM using […] as substrate incubated for 40 mins in presence of [gamma33P]ATP by scintillation counting based hotspot kinase assay relative to control
RAF proto-oncogene serine/threonine-protein kinase, sequence (P04049 whole entry): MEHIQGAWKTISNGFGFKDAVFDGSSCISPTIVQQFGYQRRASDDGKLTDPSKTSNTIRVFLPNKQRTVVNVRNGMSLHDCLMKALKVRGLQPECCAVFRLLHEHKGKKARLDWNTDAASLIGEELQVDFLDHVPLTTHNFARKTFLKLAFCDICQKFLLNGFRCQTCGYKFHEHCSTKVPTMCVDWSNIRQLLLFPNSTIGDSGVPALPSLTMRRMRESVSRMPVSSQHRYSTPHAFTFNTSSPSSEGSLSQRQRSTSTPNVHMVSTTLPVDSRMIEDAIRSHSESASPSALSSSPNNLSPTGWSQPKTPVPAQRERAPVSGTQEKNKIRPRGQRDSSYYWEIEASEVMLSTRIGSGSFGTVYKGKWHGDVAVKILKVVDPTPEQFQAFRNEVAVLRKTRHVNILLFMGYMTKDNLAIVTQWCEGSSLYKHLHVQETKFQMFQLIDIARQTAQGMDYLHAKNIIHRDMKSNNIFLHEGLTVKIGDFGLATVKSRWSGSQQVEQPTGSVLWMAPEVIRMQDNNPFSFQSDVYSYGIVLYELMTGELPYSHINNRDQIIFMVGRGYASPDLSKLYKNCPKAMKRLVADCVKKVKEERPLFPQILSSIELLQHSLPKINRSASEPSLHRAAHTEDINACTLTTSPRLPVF

[4] = target: Epidermal growth factor receptor (Homo sapiens) (UniProt P00533); assay: Inhibition of EGFR (unknown origin) at 10 uM using […] as substrate incubated for 40 mins in presence of [gamma33P]ATP by scintillation counting based hotspot kinase assay relative to control
Epidermal growth factor receptor (Homo sapiens), sequence (P00533 whole entry): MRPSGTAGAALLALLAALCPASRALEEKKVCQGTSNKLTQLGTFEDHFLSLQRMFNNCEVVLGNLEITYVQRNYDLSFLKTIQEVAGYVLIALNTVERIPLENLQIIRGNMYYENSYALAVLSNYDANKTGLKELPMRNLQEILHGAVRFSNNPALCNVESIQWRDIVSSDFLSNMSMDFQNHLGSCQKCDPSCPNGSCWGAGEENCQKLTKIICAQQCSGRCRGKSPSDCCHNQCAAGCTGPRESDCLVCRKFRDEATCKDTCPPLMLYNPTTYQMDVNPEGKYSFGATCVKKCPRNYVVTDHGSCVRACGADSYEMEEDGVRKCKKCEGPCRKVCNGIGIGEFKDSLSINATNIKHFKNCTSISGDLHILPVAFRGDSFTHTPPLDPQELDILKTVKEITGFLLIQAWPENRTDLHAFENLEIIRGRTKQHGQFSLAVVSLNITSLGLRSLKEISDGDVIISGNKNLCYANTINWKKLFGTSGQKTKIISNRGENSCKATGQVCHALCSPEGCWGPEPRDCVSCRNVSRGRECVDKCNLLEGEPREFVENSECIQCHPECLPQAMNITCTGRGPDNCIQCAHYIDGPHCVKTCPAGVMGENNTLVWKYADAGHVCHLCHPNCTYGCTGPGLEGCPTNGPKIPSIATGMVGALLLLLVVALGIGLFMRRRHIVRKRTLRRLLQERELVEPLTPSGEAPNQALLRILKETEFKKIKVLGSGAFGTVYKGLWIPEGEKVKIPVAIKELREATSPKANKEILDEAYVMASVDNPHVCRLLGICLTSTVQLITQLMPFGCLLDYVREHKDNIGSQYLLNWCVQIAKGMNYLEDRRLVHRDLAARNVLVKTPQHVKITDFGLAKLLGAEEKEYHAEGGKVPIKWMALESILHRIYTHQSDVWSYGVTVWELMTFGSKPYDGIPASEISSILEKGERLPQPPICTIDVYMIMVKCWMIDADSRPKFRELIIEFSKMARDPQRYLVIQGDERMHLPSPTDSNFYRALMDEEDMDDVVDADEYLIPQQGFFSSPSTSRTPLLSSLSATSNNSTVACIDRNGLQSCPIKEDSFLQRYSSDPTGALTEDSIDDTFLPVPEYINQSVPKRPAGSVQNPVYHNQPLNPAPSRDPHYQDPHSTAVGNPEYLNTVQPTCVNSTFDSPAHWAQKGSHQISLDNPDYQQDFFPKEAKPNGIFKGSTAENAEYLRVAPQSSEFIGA

[5] = system: Serine/threonine-protein kinase B-raf (Homo sapiens), P15056 [V600E]; assay: Inhibition of B-RAF V600E mutant (unknown origin) at 10 uM using […] as substrate incubated for 40 mins in presence of [gamma33P]ATP by scintillation counting based hotspot kinase assay relative to control
Serine/threonine-protein kinase B-raf (Homo sapiens), P15056 [V600E], sequence (P15056 whole entry V600E): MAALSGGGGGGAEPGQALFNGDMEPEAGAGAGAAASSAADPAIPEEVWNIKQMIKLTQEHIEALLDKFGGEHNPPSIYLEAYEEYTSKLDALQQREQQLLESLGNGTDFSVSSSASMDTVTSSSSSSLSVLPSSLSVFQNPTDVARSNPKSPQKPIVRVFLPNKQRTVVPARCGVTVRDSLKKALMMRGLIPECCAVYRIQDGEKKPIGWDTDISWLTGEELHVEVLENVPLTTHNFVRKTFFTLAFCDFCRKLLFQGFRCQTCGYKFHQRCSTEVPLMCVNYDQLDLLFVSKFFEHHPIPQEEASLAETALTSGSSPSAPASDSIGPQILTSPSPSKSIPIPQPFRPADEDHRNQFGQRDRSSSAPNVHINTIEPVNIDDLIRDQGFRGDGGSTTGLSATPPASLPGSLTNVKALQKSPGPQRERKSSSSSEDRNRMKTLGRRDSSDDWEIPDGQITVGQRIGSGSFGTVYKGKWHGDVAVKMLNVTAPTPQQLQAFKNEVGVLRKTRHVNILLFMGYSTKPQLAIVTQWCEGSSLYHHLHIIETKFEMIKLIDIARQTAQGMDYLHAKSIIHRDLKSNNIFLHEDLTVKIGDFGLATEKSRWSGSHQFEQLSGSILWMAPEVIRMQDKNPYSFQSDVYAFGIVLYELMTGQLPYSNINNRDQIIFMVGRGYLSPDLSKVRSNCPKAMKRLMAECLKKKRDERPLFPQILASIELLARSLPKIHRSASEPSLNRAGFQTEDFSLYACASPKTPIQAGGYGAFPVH

[6] = target: Serine/threonine-protein kinase B-raf (Homo sapiens) (UniProt P15056); assay: Inhibition of B-RAF (unknown origin) at 10 uM using […] as substrate incubated for 40 mins in presence of [gamma33P]ATP by scintillation counting based hotspot kinase assay relative to control
Serine/threonine-protein kinase B-raf (Homo sapiens), sequence (P15056 whole entry): as the sequence (P15056 whole entry V600E) above, with E600V counted along it

NCI/ADR-RES [7] = assay: Cytotoxicity against human NCI/ADR-RES cells; type: functional
Procedure, shortened: (§1)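 Run in the US NCI 58-cell-line screen covering nine cancer types (leukemia, NSCLC, colon, CNS, melanoma, ovarian, renal, prostate, breast). Five-dose mode gave GI50, TGI and LC50 values for each cell line. In the single-dose pre-screen, % inhibition was taken as 100 minus growth percentage.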

SK-MEL-5 [8] = assay: Cytotoxicity against human SK-MEL-5 cells; type: functional; procedure, shortened: as §1
SNB-75 [9] = assay: Cytotoxicity against human SNB-75 cells; type: functional; settings: read-out: LC50 (the source's name); procedure, shortened: as §1
MDA-MB-468 [10] = assay: Antiproliferative activity against human MDA-MB-468 cells assessed as total growth inhibition; type: functional
Procedure, shortened: (§2)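 NCI five-dose testing across the 58-line panel gives GI50, TGI and LC50 for each line. Subpanel lines report mean GI50 for each of the nine cancer types.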

PC-3 [11] = assay: Antiproliferative activity against human PC-3 cells assessed as total growth inhibition; type: functional; procedure, shortened: as §2
PC-3 [12] = assay: Cytotoxicity against human PC-3 cells; type: functional; procedure, shortened: as §1
RXF 393 [13] = assay: Antiproliferative activity against human RXF 393 cells assessed as total growth inhibition; type: functional; procedure, shortened: as §2
NCI/ADR-RES [14] = assay: Antiproliferative activity against human NCI/ADR-RES cells assessed as total growth inhibition; type: functional; procedure, shortened: as §2
HOP-92 [15] = assay: Cytotoxicity against human HOP-92 cells; type: functional; procedure, shortened: as §1
K562 [16] = assay: Cytotoxicity against human k562 cells; type: functional; settings: read-out: LC50 (the source's name); procedure, shortened: as §1
SK-MEL-5 [17] = assay: Antiproliferative activity against human SK-MEL-5 cells assessed as total growth inhibition; type: functional; procedure, shortened: as §2
SNB-75 [18] = assay: Antiproliferative activity against human SNB-75 cells assessed as total growth inhibition; type: functional; procedure, shortened: as §2
RXF 393 [19] = assay: Cytotoxicity against human RXF 393 cells; type: functional; procedure, shortened: as §1
HCT-15 [20] = assay: Cytotoxicity against human HCT-15 cells; type: functional; settings: read-out: LC50 (the source's name); procedure, shortened: as §1
HCT-15 [21] = assay: Antiproliferative activity against human HCT-15 cells assessed as total growth inhibition; type: functional; procedure, shortened: as §2
COLO 205 [22] = assay: Cytotoxicity against human COLO 205 cells; type: functional; procedure, shortened: as §1
COLO 205 [23] = assay: Antiproliferative activity against human COLO 205 cells assessed as total growth inhibition; type: functional; procedure, shortened: as §2
HOP-92 [24] = assay: Antiproliferative activity against human HOP-92 cells assessed as total growth inhibition; type: functional; procedure, shortened: as §2
K562 [25] = assay: Antiproliferative activity against human K562 cells assessed as total growth inhibition; type: functional; procedure, shortened: as §2
MDA-MB-468 [26] = assay: Antiproliferative activity against human MDA-MB-468 cells assessed as reduction in cell growth; type: functional; procedure, shortened: as §2
PC-3 [27] = assay: Antiproliferative activity against human PC-3 cells assessed as reduction in cell growth; type: functional; procedure, shortened: as §2
RXF 393 [28] = assay: Antiproliferative activity against human RXF 393 cells assessed as reduction in cell growth; type: functional; procedure, shortened: as §2
NCI/ADR-RES [29] = assay: Antiproliferative activity against human NCI/ADR-RES cells assessed as reduction in cell growth; type: functional; procedure, shortened: as §2
SK-MEL-5 [30] = assay: Antiproliferative activity against human SK-MEL-5 cells assessed as reduction in cell growth; type: functional; procedure, shortened: as §2
SNB-75 [31] = assay: Antiproliferative activity against human SNB-75 cells assessed as reduction in cell growth; type: functional; procedure, shortened: as §2
HCT-15 [32] = assay: Antiproliferative activity against human HCT-15 cells assessed as reduction in cell growth; type: functional; procedure, shortened: as §2
COLO 205 [33] = assay: Antiproliferative activity against human COLO 205 cells assessed as reduction in cell growth; type: functional; procedure, shortened: as §2
HOP-92 [34] = assay: Antiproliferative activity against human HOP-92 cells assessed as reduction in cell growth; type: functional; procedure, shortened: as §2
K562 [35] = assay: Antiproliferative activity against human K562 cells assessed as reduction in cell growth; type: functional; procedure, shortened: as §2
[36] = system: Panel breast (Carcinoma cell lines); assay: Antiproliferative activity against human Panel breast (6 Carcinoma cell lines) assessed as reduction in mean cell growth; type: functional; procedure, shortened: as §2
[37] = system: Panel prostate (Carcinoma cell lines); assay: Antiproliferative activity against human Panel prostate (2 Carcinoma cell lines) assessed as reduction in mean cell growth; type: functional; procedure, shortened: as §2
[38] = system: Panel renal (Carcinoma cell lines); assay: Antiproliferative activity against human Panel renal (8 Carcinoma cell lines) assessed as reduction in mean cell growth; type: functional; procedure, shortened: as §2
[39] = system: Panel ovarian (Carcinoma cell lines); assay: Antiproliferative activity against human Panel ovarian (7 Carcinoma cell lines) assessed as reduction in mean cell growth; type: functional; procedure, shortened: as §2
[40] = system: Panel CNS (Carcinoma cell lines); assay: Antiproliferative activity against human Panel CNS (6 Carcinoma cell lines) assessed as reduction in mean cell growth; type: functional; procedure, shortened: as §2
[41] = system: Panel melanoma (Carcinoma cell lines); assay: Antiproliferative activity against human Panel melanoma (9 Carcinoma cell lines) assessed as reduction in mean cell growth; type: functional; procedure, shortened: as §2
[42] = system: Panel colon (Carcinoma cell lines); assay: Antiproliferative activity against human Panel colon (7 Carcinoma cell lines) assessed as reduction in mean cell growth; type: functional; procedure, shortened: as §2
[43] = Antiproliferative activity against human Panel non-small cell lung cancer (8 Carcinoma cell lines) assessed as reduction in mean cell growth; type: functional; settings: Non-small cell lung cancer cell line; procedure, shortened: as §2
[44] = system: Panel leukemia (Carcinoma cell lines); assay: Antiproliferative activity against human Panel leukemia (5 Carcinoma cell lines) assessed as reduction in mean cell growth; type: functional; procedure, shortened: as §2
MDA-MB-468 [45] = assay: Cytotoxicity against human MDA-MB-468 cells; type: functional; settings: read-out: LC50 (the source's name); procedure, shortened: as §1

In the case of `COc1cccc(-c2nn(-c3ccccc3)cc2-c2ccnc(NCCNC(=O)Nc3cccc(C(F)(F)F)c3)c2)c1`, the Activity [1] is reported as >80%, the inhibition (Homo sapiens) is reported as 2.92% and the inhibition [2] is reported as 13.4%. It also gave an inhibition [3] of 45.1%, an inhibition [4] of -2.09% and an inhibition [5] of 36.2%. The inhibition [6] was 14%, the LC50 (NCI/ADR-RES [7]) was 100 µM and the LC50 (SK-MEL-5 [8]) was 7.82 µM. It also gave a CC50 (SNB-75 [9]) of 100 µM, a TGI (MDA-MB-468 [10]) of 3.5 µM and a TGI (PC-3 [11]) of 15.7 µM. It also gave an LC50 (PC-3 [12]) of 100 µM, a TGI (RXF 393 [13]) of 4.63 µM and a TGI (NCI/ADR-RES [14]) of 5.75 µM. For the same compound, the LC50 (HOP-92 [15]) was 100 µM, the CC50 (K562 [16]) was 100 µM and the TGI (SK-MEL-5 [17]) was 3.55 µM. For the same compound, the TGI (SNB-75 [18]) was 100 µM, the LC50 (RXF 393 [19]) was 25 µM and the CC50 (HCT-15 [20]) was 100 µM. It also gave a TGI (HCT-15 [21]) of 4.7 µM, an LC50 (lethal concentration 50%) (COLO 205 [22]) of 6.95 µM and a TGI (COLO 205 [23]) of 3.34 µM. The TGI (HOP-92 [24]) was 7.65 µM, the TGI (K562 [25]) was 100 µM and the GI50 (MDA-MB-468 [26]) was 1.7 µM. The GI50 (PC-3 [27]) was 2.02 µM, the GI50 (RXF 393 [28]) was 1.53 µM and the GI50 (NCI/ADR-RES [29]) was 2.22 µM. The GI50 (SK-MEL-5 [30]) was 1.73 µM, the GI50 (SNB-75 [31]) was 1.62 µM and the GI50 (HCT-15 [32]) was 1.7 µM. The GI50 (COLO 205 [33]) was 1.88 µM, the GI50 (HOP-92 [34]) was 1.46 µM and the GI50 (K562 [35]) was 2.13 µM. For the same compound, the GI50 [36] was 2.23 µM, the GI50 [37] was 3.09 µM and the GI50 [38] was 2.14 µM. It also gave a GI50 [39] of 2.54 µM, a GI50 [40] of 2.07 µM and a GI50 [41] of 1.91 µM. For the same compound, the GI50 [42] was 1.98 µM, the GI50 [43] was 2.03 µM and the GI50 [44] was 2.04 µM.

`CNC(=O)c1cc(Oc2ccc(NC(=O)Nc3ccc(Cl)c(C(F)(F)F)c3)cc2)ccn1` [SORAFENIB] gave a CC50 (MDA-MB-468 [45]) of 50.1 µM, a CC50 (SNB-75 [9]) of 7.94 µM and a TGI (RXF 393 [13]) of 10 µM. The TGI (NCI/ADR-RES [14]) was 15.8 µM, the CC50 (K562 [16]) was 100 µM and the CC50 (HCT-15 [20]) was 50.1 µM. For the same compound, the TGI (HCT-15 [21]) was 10 µM, the TGI (COLO 205 [23]) was 5.01 µM and the TGI (K562 [25]) was 100 µM. It also gave a GI50 (MDA-MB-468 [26]) of 1.99 µM, a GI50 (PC-3 [27]) of 1.99 µM and a GI50 (RXF 393 [28]) of 2.51 µM. For the same compound, the GI50 (SNB-75 [31]) was 3.16 µM, the GI50 (COLO 205 [33]) was 1.99 µM and the GI50 (K562 [35]) was 3.16 µM. For the same compound, the GI50 [36] was 2.17 µM, the GI50 [37] was 2.58 µM and the GI50 [38] was 2.94 µM. The GI50 [39] was 2.88 µM, the GI50 [40] was 2.33 µM and the GI50 [41] was 1.87 µM. It also gave a GI50 [42] of 2.19 µM, a GI50 [43] of 2.25 µM and a GI50 [44] of 2.43 µM.
